The source of these data is ChEMBL document CHEMBL4000163, “Pyrazole derived ultra-short antimicrobial peptidomimetics with potent anti-biofilm activity” (Eur J Med Chem, 2017).

In brackets after ≈: the same amount, converted by molar mass. Activity calls are given as the source filed them. The rule behind the calls is not given here.

Data set [1] concerns Staphylococcus aureus. In words: Antimicrobial activity against Staphylococcus aureus KCTC 1621 in presence of NaCl. The data set is classed as functional. The gist of the method:
(§1)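 MIC by microdilution with 2 × 10⁶ CFU/ml S. aureus KCTC 1621 in LB medium supplemented with physiological salt: 150 mM NaCl, 1 mM MgCl₂ or 2.5 mM CaCl₂; growth inhibition endpoint as in the standard MIC assay.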

The test system of data set [2] is Staphylococcus aureus. Put plainly: Potency index, ratio of melittin MIC100 to compound MIC100 for Staphylococcus aureus KCTC 1621. The data set is classed as functional.
Data set [3] has as its system Pseudomonas aeruginosa. Put plainly: Antimicrobial activity against Pseudomonas aeruginosa KCTC 1637 incubated for 18 to 20 hrs by broth microdilution assay. As to conditions: read-out: MIC100. Format: functional. The gist of the method:
(§2)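 Broth microdilution in 1% peptone. Inoculum was 2 × 10⁶ CFU/mL mixed 1:1 with serial 2-fold peptide dilutions and incubated 18–20 h at 37 °C. Growth was read as absorbance at 600 nm; MIC is the lowest peptide concentration giving 100% growth inhibition.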

A short description of data set [4]: Therapeutic index, ratio of MHC for sheep RBC to geometric mean of MICs for four bacterial strains.
Data set [5] has as its system Staphylococcus epidermidis. Put plainly: Antimicrobial activity against Staphylococcus epidermidis KCTC 1917 incubated for 18 to 20 hrs by broth microdilution assay. The data set is classed as functional. As to conditions: read-out: MIC100. The gist of the method: as §2
Data set [6] relates to Staphylococcus aureus. In words: Antimicrobial activity against Staphylococcus aureus KCTC 1621 in presence of MgCl2. Format: functional. The essentials: as §1
In data set [7] the test system is RAW264.7. In words: Cytotoxicity against mouse RAW264.7 cells up to 32 ug/mL after 2 days by MTT assay. The data set is classed as cell-based. Particulars: raw264.7, 48 h. The essentials:
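Cells in DMEM with 10% FBS seeded at 2×10^4 cells/well and incubated 24 h at 37 °C, 5% CO₂. Serial 2-fold peptide dilutions were added for 2 days, then MTT for 4 h. Formazan was dissolved in 20% SDS/0.01 M HCl and read at 570 nm. Survival is expressed as a percentage of untreated cells.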

Data set [8] has as its system Staphylococcus aureus. In words: Potency index, ratio of melittin MIC100 to compound MIC100 for methicillin resistant Staphylococcus aureus CCARM 3095. The data set is classed as functional.
Data set [9] has as its system Pseudomonas aeruginosa. Put plainly: Potency index, ratio of melittin MIC100 to compound MIC100 for Pseudomonas aeruginosa KCTC 1637. The data set is classed as functional.
Data set [10] deals with Staphylococcus aureus. In words: Potency index, ratio of LL-37 MIC100 to compound MIC100 for Staphylococcus aureus KCTC 1621. Format: functional.
The test system of data set [11] is RAW264.7. In words: Antiinflammatory activity in mouse RAW264.7 cells assessed as inhibition of LPS-induced iNOS mRNA expression at 16 ug/mL after 6 hrs by RT-PCR method. The data set is classed as functional, cell-based. The essentials: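 RAW264.7 cells plated at 5×10^5 cells/well and cultured overnight. They were stimulated with 20 ng/mL LPS, with or without peptide, in DMEM with 10% bovine serum, for 3 h (TNF-α) or 6 h (iNOS). Total RNA was reverse-transcribed with oligo(dT)15 primers and amplified for 30 cycles (annealing 55 °C). mRNA was analysed by PCR.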

Data set [12] has as its system Pseudomonas aeruginosa. In words: Antibacterial activity against multidrug-resistant Pseudomonas aeruginosa CCARM 2095 after 18 to 20 hrs by broth microdilution assay. The data set is classed as functional. Particulars: read-out: MIC100. The essentials: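 Broth microdilution in 1% peptone: bacteria at 2 × 10⁶ CFU/mL mixed 1:1 with serial 2-fold peptide dilutions, 18-20 h at 37 °C; growth read as absorbance at 600 nm. MIC taken as lowest concentration giving 100% growth inhibition.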

Data set [13] relates to Escherichia coli. In words: Induction of outer membrane permeabilization in Escherichia coli KCTC 1682 assessed as NPN uptake by spectrofluorophotometric analysis. The data set is classed as functional. The gist of the method:
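E. coli KCTC 1682 at OD600 0.05 in 5 mM HEPES pH 7.2 with 5 mM KCN; NPN 10 µM final, background fluorescence recorded (ex 350, em 420 nm). Peptide aliquots at various concentrations added and fluorescence followed over time until no further rise.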

Data set [14] deals with Escherichia coli. Put plainly: Antimicrobial activity against Escherichia coli KCTC 1682 incubated for 18 to 20 hrs by broth microdilution assay. Format: functional. Particulars: read-out: MIC100. The essentials:
as §2

Data set [15] concerns Escherichia coli. In words: Antimicrobial activity against Escherichia coli KCTC 1682 assessed as disruption of bacterial cell membrane at 2 times MIC after 1 hr by transmission electron microscopy. The data set is classed as functional. The gist of the method:
(§3)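 Bacteria at 2×10^7 CFU/mL in LB, washed three times in PBS. Peptide in PBS was added to a final 2 × MIC and incubated 1 h at 37 °C. Pelleted cells were resuspended in PBS, applied to glow-discharged carbon-film grids, negatively stained with 1% uranyl acetate for 1 min, and imaged by TEM at 120 kV.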

A short description of data set [16]: Therapeutic index, ratio of MHC for sheep RBC to MIC for Staphylococcus aureus KCTC 1621.
For data set [17], the system named is RAW264.7. In words: Antiinflammatory activity in mouse RAW264.7 cells assessed as inhibition of LPS-induced nitric oxide production after 24 hrs by Griess method. The data set is classed as functional, cell-based. The essentials:
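RAW264.7 macrophages (5×10^5 cells/mL) stimulated with LPS (20 ng/mL), with or without peptide, for 24 h. Supernatants were mixed 1:1 with Griess reagent (1% sulfanilamide, 0.1% naphthylethylenediamine, 2% phosphoric acid) for 10 min at room temperature, read at 540 nm, and quantified against an NaNO₂ standard curve. Mean ± SEM of technical triplicates, ANOVA with Bonferroni post-test.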

For data set [18], the system named is Pseudomonas aeruginosa. Put plainly: Antibiofilm activity against multidrug-resistant Pseudomonas aeruginosa CCARM 2095 after 24 hrs by crystal violet staining based method. Format: functional. Particulars: CCARM 2095, 24 h. The essentials:
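MDRPA 2095 (1×10^6 cfu/mL) in MHB with 0.2% glucose, 24 h at 37 °C with or without peptide (2-fold dilutions, 1-64 µg/mL), six wells each. Wells washed with PBS, methanol-fixed, stained with 0.1% crystal violet 5 min, stain resolubilized in 95% ethanol, absorbance at 600 nm.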

Data set [19] relates to Staphylococcus aureus. In words: Antimicrobial activity against Staphylococcus aureus KCTC 1621 assessed as cell membrane damage at 2 times MIC after 1 hr by transmission electron microscopy. Format: functional. The essentials: as §3

For `N=C(N)NCCC[C@H](NC(=O)c1nn(CCc2cccc3ccccc23)cc1NC(=O)[C@H](CCCNC(=N)N)NC(=O)c1nn(CCc2cccc3ccccc23)cc1N)C(N)=O`, the MIC in the data set with Staphylococcus aureus [1] was determined as 4 µg/mL; in the data set with Pseudomonas aeruginosa [3], 8 µg/mL (≈ 9.35 µM); in data set [5], 32 µg/mL (≈ 37.4 µM); with Staphylococcus aureus [6] it was 8 µg/mL; in the data set with Pseudomonas aeruginosa [12], 8 µg/mL (≈ 9.35 µM); in the data set with Escherichia coli [14], 32 µg/mL (≈ 37.4 µM). In addition, the Ratio with Staphylococcus aureus [2] was 4; in the data set on Staphylococcus aureus [8], 2 - 4; in the data set on Pseudomonas aeruginosa [9], 4; with Staphylococcus aureus [10] it was 8. The TI in data set [4] and in data set [16] was 53.9 in each case. For the same compound, the Activity entry was “Non-Toxic” with RAW264.7 [7] and “Dose-dependent effect” in the data set with Escherichia coli [13]. In addition, the inhibition result with RAW264.7 [11] is “Active”. The result with Escherichia coli [15] and in the data set on Staphylococcus aureus [19] was Active. Also, the inhibition result in the data set on RAW264.7 [17] is “Dose-dependent effect”. In addition, in the data set with Pseudomonas aeruginosa [18], the IC90 stood at 16 µg/mL (≈ 18.7 µM).
